Platelet DG rel – inhibitors of platelet dense granule secretion, primary screen, cell-based, MLPCN, human platelets | 0.22% of 300,000 active | human platelet-rich plasma, SFLLRN dense granule ATP release, luminescence | AID 1663, 2009 | inhibition, %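 (compounds screened at 7.5 µM in platelet-rich plasma)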;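 active means mean replicate score, as percent of positive control, at or above 50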
PPC-1+TRAIL kill – compounds killing PPC-1 cancer cells with TRAIL present, primary screen, TRAIL potentiator project, ATPLite luminescence, uHTS; PPC-1 cells + TRAIL, ATPLite viability luminescence; cell killing (% activity), % at 4 µM or 5 µM; 0.41% of 220,000 active;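 active means cell killing above 50% in the first pass at 4 µM, then a duplicate retest at 5 µM averaging 50% or more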;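 further: plate controls were cells with TRAIL plus DMSO for no effect and medium-only wells lacking cells for full effect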
FLuc act counter – FLuc activators, initial screening, artefact control for FLuc-dependent activation tests, biochemical, ATPlite luminescence | activation factor at 10 µM | ATPlite luciferase biochemical, 10 min; 0 = ATP-free wells, 1 = DMSO control | Luciferin 4-monooxygenase (Photinus pyralis), P08659 | AID 1027, 2008 | 200,000 tested, under 10 active;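 active means luciferase activation factor, scaled between plate controls, of at least 2 with compound at 10 µM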
Target sequence (P08659 whole entry, looked up): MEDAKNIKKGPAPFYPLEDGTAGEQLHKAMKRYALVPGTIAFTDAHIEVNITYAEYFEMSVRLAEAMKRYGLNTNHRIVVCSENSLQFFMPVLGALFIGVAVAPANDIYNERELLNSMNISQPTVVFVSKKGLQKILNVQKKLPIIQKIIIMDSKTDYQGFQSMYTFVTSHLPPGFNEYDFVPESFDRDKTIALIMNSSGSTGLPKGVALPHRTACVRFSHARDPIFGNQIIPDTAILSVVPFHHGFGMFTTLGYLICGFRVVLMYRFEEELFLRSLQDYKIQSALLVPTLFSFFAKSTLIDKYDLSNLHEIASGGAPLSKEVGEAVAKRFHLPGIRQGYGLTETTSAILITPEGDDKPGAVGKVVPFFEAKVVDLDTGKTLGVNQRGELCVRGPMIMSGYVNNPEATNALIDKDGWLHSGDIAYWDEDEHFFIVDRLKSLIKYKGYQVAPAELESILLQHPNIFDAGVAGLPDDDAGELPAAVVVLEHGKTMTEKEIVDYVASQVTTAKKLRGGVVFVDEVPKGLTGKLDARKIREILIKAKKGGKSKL
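Material: Luciferase/luciferin reagent mix; Doses: test compounds dosed from 2 mM stocks in 100% DMSO; Schedule: 10 min incubation after luciferase reagent addition, room temperature; Measured by: luminescence from luciferase reaction; Read-out: luminescence gain marking luciferase activators.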
FLuc inh counter – firefly luciferase enzyme inhibitors, primary screen, artefact control for luciferase-based inhibitor screens, biochemical, luminescence, ATPLite; Luciferin 4-monooxygenase (Photinus pyralis), P08659; 10 min; inhibition, % at 10 µM; 1.5% of 200,000 active; AID 1006, 2008;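 active means inhibition above about 50% when tested at 10 µM, limit read from the data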
TRAIL sens C8 – viability loss with TRAIL in NB7+C8 cells, primary screen, TRAIL sensitizer project, cell-based, ATPlite luminescence; 1% of 360,000 active; inhibition (viability loss, TRAIL sensitization), % at 10 µM;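 active means compounds causing at least 50% loss of cell viability in the single-dose screen, relative to plate controls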
PPC-1 tox – cytotoxicity in PPC-1 cells, confirmation, cytotoxicity control for TRAIL apoptosis potentiator project, cell-based, ATP content luminescence; AID 1447, 2008; PPC-1 viability, ATPlite luminescence, overnight; 50% of 1,200 active; shares compounds with PPC-1+TRAIL kill; cytotoxicity, % at 5 µM;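 active means reconfirmed compounds whose average cytotoxicity reaches 50% or more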;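 further: 0% = DMSO-treated cells and 100% = wells holding medium but no cells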
An asterisk follows results filed as active; x = no result given. Shown are actives, neighbours in structure and some others; about 1.6% of the full set was active somewhere.

SMILES	Platelet DG rel	PPC-1+TRAIL kill	FLuc act counter	FLuc inh counter	TRAIL sens C8	PPC-1 tox
CC(=O)Nc1ccc(/C=N/Nc2nncc3ccccc23)cc1	12	x	x	x	41	x
CCOc1ccc(NC(=O)c2ccccc2CO)cc1	5	9	0.6	38	9	x
CC(C)(C)C(=O)Nc1ccc(-c2cn3ccsc3n2)cc1	11	91*	0	96*	90*	90*
CSCC[C@@H](CO)NC(=O)c1ccc2nc(C3CCCCC3)oc2c1	-1	x	x	x	4	x
O=C(NCCc1ccccc1)C(c1cccs1)N(C(=O)c1csnn1)C1CC1 (stereo not drawn)	0	-2	1.1	-8	17	x
O=C(Nc1ccc2ccccc2n1)Nc1ccccc1F	-7	x	x	x	10	x
Cc1ccccc1-c1nnc(-c2ccccc2)o1	4	34	0.6	35	21	x
COCCN1CCN(c2cc(-c3ccccc3)nc3cc(-c4cccc(F)c4)nn23)CC1	-8	14	1.1	-9	41	6
COc1ccc(-n2c(C)cc(C3=NNC(=NC4CC4)SC3)c2C)cc1	x	2	0.7	34	4	x
Cc1ccc(S(=O)(=O)N2CCC(=O)N([C@H](COCc3ccc(Cl)cc3)C(C)C)CC2)cc1	x	x	x	x	-14	x
Cc1ccc(NC2=C/C(=N\S(=O)(=O)c3cccs3)c3ccccc3C2=O)c(C)c1	8	52*	0.9	6	96*	54*
COc1ccc(-c2nc(C#N)c(NCCCN(C)C)o2)cc1OC	13	22	1	-1	-10	x
CCOc1cccc(/C=C/c2cc(C(=O)O)c3ccccc3n2)c1OC	1	71*	x	x	76*	69*
O=C(CSCc1c(F)cccc1Cl)NCc1ccco1	4	-25	1.1	-5	6	x
Cc1ccc(-c2cc(C(=O)NCc3cccs3)no2)cc1	-8	15	1	-2	-26	17
CCc1ccc(S(=O)(=O)/N=C2\C=C(Nc3cccc(C(=O)O)c3)C(=O)c3ccccc32)cc1	-5	x	x	x	17	x
N/C(=N\OC(=O)c1ccc(Cl)cc1)c1ccccn1	52*	3	0	97*	69*	7
O=C(NC1CCCCC1)C(c1ccccc1)N(Cc1ccc2c(c1)OCO2)C(=O)c1cnsn1 (stereo not drawn)	2	1	1	-4	15	8
O=C(O)CCNc1ccc(NCCC(=O)O)c2c1C(=O)c1ccccc1C2=O	-3	x	x	x	1	x
COc1ccc(/C=C\c2nc(=O)c3ccccc3o2)cc1	12	60*	0.1	93*	61*	57*
O=C(Cc1cccs1)Nc1ccc(Cl)cc1	-3	3	0.9	5	-6	2
COCCOC(=O)N/C=C\c1nc2ccccc2c(=O)[nH]1	-16	-6	1	1	4	x
c1ccc(CNc2c(C3CCNCC3)nc3scc(-c4ccccc4)n23)cc1	x	x	x	x	-17	x
Cc1ccc(-c2cnc3cc(C)nn3c2)cc1	-13	56*	0.1	91*	68*	56*
Cc1ccccc1NC(=O)c1cnc2ccccn2c1=O	13	59*	0.2	82*	68*	61*
SMILES	Platelet DG rel	PPC-1+TRAIL kill	FLuc act counter	FLuc inh counter	TRAIL sens C8	PPC-1 tox
CCOc1c(Br)cc(C(=O)Nc2cccc(S(=O)(=O)N3CCOCC3)c2)cc1OC	x	x	x	x	-1	x
Clc1ccc(-n2ncc3c(N4CCCCCC4)ncnc32)cc1	9	63*	0.2	83*	84*	68*
C[C@@H]1CN([C@@H](C)CO)C(=O)CCCn2nncc2CO[C@@H]1CN(C)C(=O)CCC(F)(F)F	x	x	x	x	8	x
COCCn1c(C)cc(/C=C2/SC(=O)N(C(C)C(=O)OC)C2=O)c1C (stereo not drawn)	-1	53*	x	x	63*	44
O=C(/C=C/c1ccc2c(c1)OCO2)Nc1cccnc1	25	60*	0.1	87*	70*	57*
Cc1ccc(-n2nnc(-c3nccn3C)n2)cc1	-8	55*	0.1	88*	71*	53*
Clc1ccc2nc(N3CCCCC3)[nH]c2c1	21	29	0.6	39	48	x
COCCn1nnnc1C(c1cc2ccc(OC)cc2[nH]c1=O)N1CCN(C2CCCCC2)CC1 (stereo not drawn)	18	-20	1	-3	2	0
Cn1cc(C(=O)C(=O)N2CCCc3ccccc32)c2ccccc21	1	x	1	-5	3	x
CCCNC(=O)c1oc2ccc3c(c2c1C)C(=O)CC(C)(C)O3	1	52*	0.2	76*	52*	47
COc1cccc(-c2cc(C(=O)Nc3cc(OC)c(OC)c(OC)c3)no2)c1	12	27	1.1	-6	-1	x
CCOc1ccc(-c2ccc(SCC(=O)NCC3CCCO3)nn2)cc1 (stereo not drawn)	2	26	0.3	72*	52*	35
O=C(Nc1ccc2c(c1)OCCO2)c1ccc(Cl)c(Cl)c1	2	x	x	x	6	x
Cc1n[nH]c(=O)nc1N1CCN(c2ccccc2)CC1	-6	6	1.1	-8	1	6
Cc1ccc(S(=O)(=O)Cc2nc3ccccc3c(=O)[nH]2)cc1	5	8	1	-3	-6	x
CC(C)OC(=O)Nc1ccc2c(c1)N(C(=O)N1CCN(C)CC1)c1ccccc1CC2	16	74*	x	x	79*	74*
CCCCCCCCCCCCCCCCn1cc[n+](CC(C)=O)c1	x	26	1	-5	34	15
O=C(/C=C/c1ccc(Br)cc1)NC(=O)c1ccccc1O	0	62*	0.1	91*	63*	62*
Cc1cccc(C)c1-n1nnnc1C1(C)CCC(=O)N1CC1CCCCC1 (stereo not drawn)	x	x	x	x	-3	x

Assay outcomes (PubChem BioAssay)
